The text below walks through data of ChEMBL document CHEMBL3046812, “Synthesis, fungicidal activity, and 3D-QSAR of pyridazinone-substituted 1,3,4-oxadiazoles and 1,3,4-thiadiazoles” (2002).

For this experiment, the system named is Puccinia recondita. The experiment can be described thus: Antifungal activity against Puccinia recondita infected wheat leaves after 10 days relative to triadimefon. The class given is functional. The gist of the method: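 Wheat leaves inoculated with Puccinia recondita uredospores mixed 1:10 with talcum powder, held 24 h in a moist chamber, then sprayed once dry with 0.001 M compound solutions in water/DMF (5:1, with Sorpal-144). Plants kept in greenhouse; percent disease control versus untreated pots scored 10 days after treatment. Three replicates; triadimefon reference tested at 100 ppm under identical conditions.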
Turning to `Cc1cc(=O)c(-c2nnc(Nc3ccccc3F)s2)nn1-c1ccc(Cl)cc1Cl`, the “inhibition (INH)” value is listed as 0.8%.
In the case of `Cc1cc(=O)c(-c2nnc(Nc3ccccc3F)s2)nn1-c1cc(Cl)c(Cl)cc1Cl`, the “inhibition (INH)” value was 0.6%.
Consider `Cc1cc(=O)c(-c2nnc(Nc3ccccc3F)s2)nn1-c1ccccc1Cl`, for which the “inhibition (INH)” value came to 0.1%.
`Cc1cc(=O)c(-c2nnc(Nc3cccc(C(F)(F)F)c3)o2)nn1-c1ccc(Cl)cc1`: the “inhibition (INH)” value was 0.9%.
With `Cc1ccc(-n2nc(-c3nnc(Nc4cccc(C(F)(F)F)c4)o3)c(=O)cc2C)c(C)c1`, the “inhibition (INH)” value is recorded as 0.7%.
Next, `Cc1cc(=O)c(-c2nnc(Nc3ccccc3F)o2)nn1-c1ccccc1`: 0.9%; `Cc1cc(=O)c(-c2nnc(Nc3cccc(C(F)(F)F)c3)s2)nn1-c1ccc(Cl)cc1Cl`: 0.9%.
For `Cc1cc(=O)c(-c2nnc(Nc3ccccc3F)o2)nn1-c1cc(Cl)c(Cl)cc1Cl`, the “inhibition (INH)” value is 0.9%.
Turning to `Cc1cc(=O)c(-c2nnc(Nc3cccc(C(F)(F)F)c3)s2)nn1-c1ccccc1`, the “inhibition (INH)” value came to 0.6%.
Take `Cc1cc(=O)c(-c2nnc(Nc3cccc(C(F)(F)F)c3)s2)nn1-c1c(Cl)cccc1Cl`: the “inhibition (INH)” value stood at 0.5%.
As for `Cc1cc(=O)c(-c2nnc(Nc3ccccc3)o2)nn1-c1ccccc1Cl`, the “inhibition (INH)” value is 0.1%.
Regarding `Cc1cc(=O)c(-c2nnc(Nc3ccccc3F)s2)nn1-c1ccc(Cl)cc1`, the “inhibition (INH)” value was found to be 0.5%.
`Cc1cc(=O)c(-c2nnc(Nc3ccccc3F)o2)nn1-c1ccccc1Cl`: the “inhibition (INH)” value is on record as 0.8%.
In the case of `Cc1cc(=O)c(-c2nnc(Nc3cccc(C(F)(F)F)c3)s2)nn1-c1ccc(Cl)cc1`, the “inhibition (INH)” value is recorded as 0.6%.
Turning to `Cc1cc(=O)c(-c2nnc(Nc3ccccc3F)o2)nn1-c1c(Cl)cccc1Cl`, the “inhibition (INH)” value was determined as 0.8%.
On to `Cc1ccc(-n2nc(-c3nnc(Nc4ccccc4F)s3)c(=O)cc2C)c(C)c1`, for which the “inhibition (INH)” value was 0.9%.
To `Cc1cc(=O)c(-c2nnc(Nc3ccccc3)s2)nn1-c1ccc(Cl)cc1Cl` belongs 0.2%.
In the case of `Cc1ccc(-n2nc(-c3nnc(Nc4cccc(C(F)(F)F)c4)s3)c(=O)cc2C)c(C)c1`, the “inhibition (INH)” value worked out at 0.9%.
For the compound `Cc1cc(=O)c(-c2nnc(Nc3cccc(C(F)(F)F)c3)s2)nn1-c1cc(Cl)c(Cl)cc1Cl`, the “inhibition (INH)” value is listed as 0.7%.
Regarding `Cc1cc(=O)c(-c2nnc(Nc3ccccc3)s2)nn1-c1ccccc1Cl`, the “inhibition (INH)” value is on record as 0.1%.
For the compound `Cc1cc(=O)c(-c2nnc(Nc3cccc(C(F)(F)F)c3)s2)nn1-c1ccccc1Cl`, the “inhibition (INH)” value came out at 0.7%.
As to `Cc1cc(=O)c(-c2nnc(Nc3cccc(C(F)(F)F)c3)o2)nn1-c1ccccc1Cl`, the “inhibition (INH)” value came to 0.9%.
Take `Cc1cc(=O)c(-c2nnc(Nc3ccccc3F)o2)nn1-c1ccc(Cl)cc1`: the “inhibition (INH)” value amounted to 0.7%.
Regarding `COc1ccc(Nc2nnc(-c3nn(-c4ccc(Cl)cc4)c(C)cc3=O)o2)cc1`, the “inhibition (INH)” value is given as 0.8%.
Turning to `Cc1ccc(-n2nc(-c3nnc(Nc4ccccc4F)o3)c(=O)cc2C)c(C)c1`, the “inhibition (INH)” value is 0.8%.
For the compound `Cc1cc(=O)c(-c2nnc(Nc3ccccc3F)s2)nn1-c1c(Cl)cccc1Cl`, the “inhibition (INH)” value is 0.3%.
To `Cc1cc(=O)c(-c2nnc(Nc3ccccc3F)s2)nn1-c1ccccc1` belongs 0.5%.
